Experimental data reported in ChEMBL document CHEMBL1687712, “Antiviral effects of lamivudine, emtricitabine, adefovir dipivoxil, and tenofovir disoproxil fumarate administered orally alone and in combination to woodchucks with chronic woodchuck hepatitis virus infection” (Antimicrob Agents Chemother, 2008).
The source made the active and inactive calls. The calls are words filed in the database; no cut-off is given here.

Key:
[1] = system: Woodchuck hepatitis virus; assay: Antiviral activity against Woodchuck hepatitis virus infected in woodchuck assessed as reduction of viral antigen level in serum at 15 mg/kg, po qd measured on 36th week on 48 weeks study (reference value: 3.8 +/- 1.3 log10 ng/ml); format: functional
[2] = system: Woodchuck hepatitis virus; assay: Antiviral activity against Woodchuck hepatitis virus infected in woodchuck assessed as absent of lesion in portal hepatitis at 15 mg/kg, po qd measured on 12th week on 48 weeks study; format: functional, organism-based; parameters: dose 15 mg/kg
How it was run: (§1)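 Adult chronic WHV-carrier woodchucks (neonatally inoculated), 5 per group, given drug once daily by dose syringe in semisynthetic liquid diet, for 48 weeks; placebo got diet alone. Ultrasound-guided needle liver biopsies under ketamine/xylazine anesthesia at pretreatment, weeks 12, 36, 48 and 12 weeks post-withdrawal. Biopsies were formalin-fixed, paraffin-embedded and H&E stained. Portal and lobular hepatitis were graded 0 (absent) to 4 (most severe).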

[3] = system: Woodchuck hepatitis virus; assay: Antiviral activity against Woodchuck hepatitis virus infected in woodchuck assessed as reduction of viral RNA level per ug of total cell DNA at 15 mg/kg, po qd measured on 36th week on 48 weeks study (reference value: 33 +/- 21 pg); format: functional
How it was run: (§2)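 Chronic WHV-carrier woodchucks, 5 per group, 15 mg/kg/day oral once daily for 48 weeks in liquid diet. Needle liver biopsies were snap-frozen in liquid nitrogen and stored at −70°C. Hepatic WHV DNA replicative intermediates were quantified by Southern blot (pg/μg total cell DNA) and WHV RNA by Northern blot; group means ± SD were compared with pretreatment and placebo.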

[4] = system: Woodchuck hepatitis virus; assay: Antiviral activity against Woodchuck hepatitis virus infected in woodchuck assessed as reduction of viral RNA level per ug of total cell DNA at 15 mg/kg, po qd for 48 weeks (reference value: 34 +/- 20 pg); format: functional; how it was run: as §2
Marmota monax [5] = assay: Toxicity in Woodchuck hepatitis virus infected woodchuck assessed as effect on hematological parameters at 15 mg/kg, po qd for 48 weeks measured up to 60 weeks; format: organism-based; parameters: dose 15 mg/kg, route oral; settings: in vivo
How it was run: (§3)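 Chronic WHV-carrier woodchucks, 5 per group, were dosed orally once daily in liquid diet for 48 weeks, with a placebo diet-only group. Body weights were monitored. Complete blood counts were taken 2 weeks pretreatment, at weeks 12, 36 and 48 of treatment, and 12 weeks after withdrawal. Values were compared with placebo controls.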

Marmota monax [6] = assay: Toxicity in Woodchuck hepatitis virus infected woodchuck assessed as increase of liver sorbitol dehydrogenase activity at 15 mg/kg, po qd measured on 28 to 48 weeks on 48 week study; format: organism-based; parameters: dose 15 mg/kg, route oral; settings: in vivo
How it was run: (§4)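 Woodchucks chronically infected with WHV, 5 per group, received oral drug once daily in liquid diet for 48 weeks; placebo got diet only. Serum chemistry (GGT, ALP, ALT, AST, SDH, among others) was run 2 weeks pretreatment, at week 0, every other week to week 12, then monthly to week 48. Sampling continued at 2, 4, 6, 8 and 12 weeks post-treatment.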

[7] = system: Woodchuck hepatitis virus; assay: Antiviral activity against Woodchuck hepatitis virus infected in woodchuck assessed as frequency of hepatocytes expressing viral antigen at 15 mg/kg, po qd for 48 weeks measured on 60th week; format: functional, Hepatocyte
How it was run: (§5)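 Chronic WHV-carrier woodchucks, 5 per group, given 15 mg/kg/day orally once daily for 48 weeks in liquid diet; placebo is diet alone. Liver biopsies at pretreatment, weeks 12, 36, 48 and 12 weeks after withdrawal. Cytoplasmic WHsAg staining scored 0–4: 1 ≤1%, 2 ≤2%, 3 ≤5%, 4 ≥10% of hepatocytes.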

[8] = system: Woodchuck hepatitis virus; assay: Antiviral activity against Woodchuck hepatitis virus infected in woodchuck assessed as reduction of viral DNA replicative intermediate level per ug of total cell DNA at 15 mg/kg, po qd measured on 12th week on 48 weeks study (reference value: 1495 +/- 890 pg); format: functional; how it was run: as §2
[9] = system: Woodchuck hepatitis virus; assay: Antiviral activity against Woodchuck hepatitis virus infected in woodchuck assessed as absent of lesion in lobular hepatitis at 15 mg/kg, po qd measured on 12th week on 48 weeks study; format: functional, organism-based; parameters: dose 15 mg/kg; how it was run: as §1
Marmota monax [10] = assay: Toxicity in Woodchuck hepatitis virus infected woodchuck assessed as increase of serum gamma-glutamyltransferase activity at 15 mg/kg, po qd for 48 weeks; format: organism-based; parameters: dose 15 mg/kg, route oral; settings: in vivo, 8064 h; how it was run: as §4
[11] = system: Woodchuck hepatitis virus; assay: Antiviral activity against Woodchuck hepatitis virus infected in woodchuck assessed as reduction of viral DNA replicative intermediate level per ug of total cell DNA at 15 mg/kg, po qd measured on 36th week on 48 weeks study (reference value: 1132 +/- 738 pg); format: functional; how it was run: as §2
[12] = system: Woodchuck hepatitis virus; assay: Antiviral activity against Woodchuck hepatitis virus infected in woodchuck assessed as reduction of viral DNA replicative intermediate level per ug of total cell DNA at 15 mg/kg, po qd for 48 weeks (reference value: 995 +/- 736 pg); format: functional; how it was run: as §2
Marmota monax [13] = assay: Toxicity in Woodchuck hepatitis virus infected woodchuck assessed as increase of liver alanine aminotransferase activity at 15 mg/kg, po qd measured on 4 to 24 weeks on 48 week study; format: organism-based; parameters: dose 15 mg/kg, route oral; settings: in vivo; how it was run: as §4
[14] = system: Woodchuck hepatitis virus; assay: Antiviral activity against Woodchuck hepatitis virus infected in woodchuck assessed as frequency of hepatocytes expressing viral antigen at 15 mg/kg, po qd measured on 36th week on 48 weeks study; format: functional, Hepatocyte; how it was run: as §5
[15] = system: Woodchuck hepatitis virus; assay: Antiviral activity against Woodchuck hepatitis virus infected in woodchuck assessed as reduction of viral antigen positive hepatocytes at 15 mg/kg, po qd measured on 36th week on 48 weeks study (reference value: 41 +/- 25 %); format: functional, Hepatocyte; parameters: scale not given: the % may be the effect or the level left
How it was run: (§6)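 Chronic WHV-carrier woodchucks, 5 per group, 15 mg/kg/day oral once daily for 48 weeks in liquid diet. Liver biopsies were taken at pretreatment, weeks 12, 36, 48 and week 60. Percentage of hepatocytes positive for WHcAg was given as group mean ± SD and compared with pretreatment and placebo.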

[16] = system: Woodchuck hepatitis virus; assay: Antiviral activity against Woodchuck hepatitis virus infected in woodchuck assessed as reduction of viral antigen level in serum at 15 mg/kg, po qd for 48 weeks measured on 60th week (reference value: 3.3 +/- 1.6 log10 ng/ml); format: functional
[17] = system: Woodchuck hepatitis virus; assay: Antiviral activity against Woodchuck hepatitis virus infected in woodchuck assessed as reduction of viral antigen positive hepatocytes at 15 mg/kg, po qd for 48 weeks measured on 60th week (reference value: 26 %); format: functional, Hepatocyte; parameters: scale not given: the % may be the effect or the level left; how it was run: as §6
[18] = system: Woodchuck hepatitis virus; assay: Antiviral activity against Woodchuck hepatitis virus infected in woodchuck assessed as frequency of hepatocytes expressing viral antigen at 15 mg/kg, po qd for 48 weeks; format: functional, Hepatocyte; how it was run: as §5
[19] = system: Woodchuck hepatitis virus; assay: Antiviral activity against Woodchuck hepatitis virus infected in woodchuck assessed as reduction of viral RNA level per ug of total cell DNA at 15 mg/kg, po qd measured on 12th week on 48 weeks study (reference value: 46 +/- 25 pg); format: functional; how it was run: as §2
[20] = system: Woodchuck hepatitis virus; assay: Antiviral activity against Woodchuck hepatitis virus infected in woodchuck assessed as reduction of viral antigen level in serum at 15 mg/kg, po qd for 48 weeks (reference value: 3.8 +/- 1.3 log10 ng/ml); format: functional
Marmota monax [21] = assay: Toxicity in Woodchuck hepatitis virus infected woodchuck assessed as increase of liver sorbitol dehydrogenase activity at 15 mg/kg, po qd measured on 4 to 24 weeks on 48 week study; format: organism-based; parameters: dose 15 mg/kg, route oral; settings: in vivo; how it was run: as §4
Marmota monax [22] = assay: Toxicity in Woodchuck hepatitis virus infected woodchuck assessed as increase of liver alkaline phosphatase activity at 15 mg/kg, po qd for 48 weeks; format: organism-based; parameters: dose 15 mg/kg, route oral; settings: in vivo, 8064 h; how it was run: as §4
Marmota monax [23] = assay: Toxicity in Woodchuck hepatitis virus infected woodchuck assessed as change in body weight at 15 mg/kg, po qd for 48 weeks measured up to 60 weeks; format: organism-based; parameters: dose 15 mg/kg, route oral; settings: in vivo; how it was run: as §3
[24] = system: Woodchuck hepatitis virus; assay: Antiviral activity against Woodchuck hepatitis virus infected in woodchuck assessed as reduction of viral RNA level per ug of total cell DNA at 15 mg/kg, po qd for 48 weeks measured on 60th week (reference value: 27 pg); format: functional; how it was run: as §2
[25] = system: Woodchuck hepatitis virus; assay: Antiviral activity against Woodchuck hepatitis virus infected in woodchuck assessed as reduction of viral antigen positive hepatocytes at 15 mg/kg, po qd for 48 weeks study (reference value: 35 +/- 27 %); format: functional, Hepatocyte; parameters: scale not given: the % may be the effect or the level left; how it was run: as §6
Marmota monax [26] = assay: Toxicity in Woodchuck hepatitis virus infected woodchuck assessed as increase of liver alanine aminotransferase activity at 15 mg/kg, po qd for 48 weeks; format: organism-based; parameters: dose 15 mg/kg, route oral; settings: in vivo, 8064 h; how it was run: as §4
[27] = system: Woodchuck hepatitis virus; assay: Antiviral activity against Woodchuck hepatitis virus infected in woodchuck assessed as reduction of viral antigen level in serum at 15 mg/kg, po qd measured on 12th week on 48 weeks study (reference value: 4.3 +/- 1.5 log10 ng/ml); format: functional
Marmota monax [28] = assay: Toxicity in Woodchuck hepatitis virus infected woodchuck assessed as increase of liver aspartate aminotransferase activity at 15 mg/kg, po qd for 48 weeks; format: organism-based; parameters: dose 15 mg/kg, route oral; settings: in vivo, 8064 h; how it was run: as §4
[29] = system: Woodchuck hepatitis virus; assay: Antiviral activity against Woodchuck hepatitis virus infected in woodchuck assessed as reduction of viral antigen positive hepatocytes at 15 mg/kg, po qd measured on 12th week on 48 weeks study (reference value: 55 +/- 32 %); format: functional, Hepatocyte; parameters: scale not given: the % may be the effect or the level left; how it was run: as §6
[30] = system: Woodchuck hepatitis virus; assay: Antiviral activity against Woodchuck hepatitis virus infected in woodchuck assessed as frequency of hepatocytes expressing viral antigen at 15 mg/kg, po qd measured on 12th week on 48 weeks study; format: functional, Hepatocyte; how it was run: as §5
[31] = system: Woodchuck hepatitis virus; assay: Antiviral activity against Woodchuck hepatitis virus infected in woodchuck assessed as reduction of viral DNA replicative intermediate level per ug of total cell DNA at 15 mg/kg, po qd for 48 weeks measured on 60th week (reference value: 979 pg); format: functional; how it was run: as §2
[32] = system: Woodchuck hepatitis virus; assay: Antiviral activity against Woodchuck hepatitis virus infected in woodchuck assessed as absent of lesion in portal hepatitis at 15 mg/kg, po qd for 48 weeks; format: functional, organism-based; parameters: dose 15 mg/kg; how it was run: as §1

Structure (SMILES) | Activity [1] | Activity [2] | Activity [3] | Activity [4] | Activity (Marmota monax [5]) | Activity (Marmota monax [6]) | Activity [7] | Activity [8] | Activity (Marmota monax [10]) | Activity [11] | Activity [12] | Activity (Marmota monax [13]) | Activity [14] | Activity [15] | Activity [16] | Activity [17] | Activity [18] | Activity [19] | Activity [20] | Activity (Marmota monax [21]) | further results
Nc1ccn([C@@H]2CS[C@H](CO)O2)c(=O)n1 [LAMIVUDINE] | 5.2 log10ng/ml | Active | 47 pg | 33 pg | Non-toxic | Toxic | 5% | 982 pg | Toxic | 1133 pg | 413 pg | Toxic | 5% | 59% | 4.6 log10ng/ml | 48% | 5% | 39 pg | 4.4 log10ng/ml | Toxic | Activity [9]: Active; Activity (Marmota monax [22]): Toxic; Activity (Marmota monax [23]): Non-toxic; Activity [24]: 46 pg; Activity [25]: 36%; Activity (Marmota monax [26]): Toxic; Activity [27]: 4.7 log10ng/ml; Activity (Marmota monax [28]): Toxic; Activity [29]: 39%; Activity [30]: 1%; Activity [31]: 1063 pg
Nc1nc(=O)n([C@@H]2CS[C@H](CO)O2)cc1F [EMTRICITABINE] | 4.5 log10ng/ml | Active | 43 pg | 35 pg | Non-toxic | Toxic | 10% | 845 pg | Toxic | 644 pg | 428 pg | Toxic | 10% | 63% | 4.7 log10ng/ml | 64% | 10% | 42 pg | 4.4 log10ng/ml | Toxic | Activity (Marmota monax [22]): Toxic; Activity [32]: Active; Activity (Marmota monax [23]): Non-toxic; Activity [24]: 48 pg; Activity [25]: 40%; Activity (Marmota monax [26]): Toxic; Activity [27]: 4.5 log10ng/ml; Activity (Marmota monax [28]): Toxic; Activity [29]: 47%; Activity [30]: 2%; Activity [31]: 1239 pg
